Measured values taken from PMC3101112 (Cancer Management and Research, 2011).

How the values were obtained:
[1] = target: TIE2 (Homo sapiens, UniProt Q02763); assay: Cell-based target inhibition assay, CHO - Clone113, pTIE2; conditions: read-out: Cell-Based Target Inhibition Assays IC50, pTIE2 pY99, stable over-expression of TIE2
[2] = target: EPHB1 (Homo sapiens, UniProt P54762); assay: Biochemical inhibition profile, EPHB1; conditions: read-out: Biochemical Inhibition Profile IC50, EPHB1
[3] = target: EPHA1 (Homo sapiens, UniProt P21709); assay: Biochemical inhibition profile, EPHA1; conditions: read-out: Biochemical Inhibition Profile IC50, EPHA1
[4] = target: VEGF-R1 (Homo sapiens, UniProt P17948); assay: Biochemical inhibition profile, VEGF-R1; conditions: read-out: Biochemical Inhibition Profile IC50, VEGF-R1
[5] = target: EPHA3 (Homo sapiens, UniProt P29320); assay: Biochemical inhibition profile, EPHA3; conditions: read-out: Biochemical Inhibition Profile IC50, EPHA3
[6] = target: FLT4 (Homo sapiens, UniProt P35916); assay: Biochemical inhibition profile, FLT4; conditions: read-out: Biochemical Inhibition Profile IC50, FLT4
[7] = test system: MV4-11; assay: cells; format: cell-based; conditions: read-out: Cell-Based Antiproliferation Assay IC50; MV4-11; constitutively active (FLT3 ITD Mutation D835)
[8] = Adverse events; format: in vivo, human
How it was run: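 Five relapsed AML patients took test compound 50 mg/day as a once-daily oral capsule after an ~8 h fast, with breakfast at least 60 min later. A single-dose visit came first, then multidose treatment for four weeks (two weeks after amendment). Adverse events were graded by CTCAE v3.0. Dose-limiting toxicity definitions covered Grade ≥3 nonhematological events and Grade 3/4 QTc or blood-pressure changes.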

[9] = target: RET (Homo sapiens, UniProt P07949); assay: Biochemical inhibition profile, RET; conditions: read-out: Biochemical Inhibition Profile IC50, RET
[10] = target: EPHB4 (Homo sapiens, UniProt P54760); conditions: read-out: Biochemical Inhibition Profile IC50, EPHB4
[11] = QTc assessment in patients with relapsed AML; format: in vivo, human; conditions: after the single-dose administration, 48-hour follow-up
How it was run: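 QTc was corrected by both Bazett and Fridericia formulas and compared with baseline across the 48 h after a single 50 mg oral dose. QTc was set against test-compound plasma concentration. Grade 3 was defined as >500 msec or a rise of >60 msec from baseline, confirmed by 12-lead ECG.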

[12] = target: FLT3 (Homo sapiens, UniProt P36888); assay: Biochemical inhibition profile, FLT3; conditions: read-out: Biochemical Inhibition Profile IC50, FLT3
[13] = target: EPHA2 (Homo sapiens, UniProt P29317); assay: Biochemical inhibition profile, EPHA2; conditions: read-out: Biochemical Inhibition Profile IC50, EPHA2
[14] = Maximum CTC grade 1, n = 5 patients, regardless of causality
[15] = Maximum CTC grade 2, n = 5 patients, regardless of causality
[16] = Maximum CTC grade 3, n = 5 patients, regardless of causality
[17] = Maximum CTC grade 4, n = 5 patients, regardless of causality

FLT3, sequence (P36888 27-993): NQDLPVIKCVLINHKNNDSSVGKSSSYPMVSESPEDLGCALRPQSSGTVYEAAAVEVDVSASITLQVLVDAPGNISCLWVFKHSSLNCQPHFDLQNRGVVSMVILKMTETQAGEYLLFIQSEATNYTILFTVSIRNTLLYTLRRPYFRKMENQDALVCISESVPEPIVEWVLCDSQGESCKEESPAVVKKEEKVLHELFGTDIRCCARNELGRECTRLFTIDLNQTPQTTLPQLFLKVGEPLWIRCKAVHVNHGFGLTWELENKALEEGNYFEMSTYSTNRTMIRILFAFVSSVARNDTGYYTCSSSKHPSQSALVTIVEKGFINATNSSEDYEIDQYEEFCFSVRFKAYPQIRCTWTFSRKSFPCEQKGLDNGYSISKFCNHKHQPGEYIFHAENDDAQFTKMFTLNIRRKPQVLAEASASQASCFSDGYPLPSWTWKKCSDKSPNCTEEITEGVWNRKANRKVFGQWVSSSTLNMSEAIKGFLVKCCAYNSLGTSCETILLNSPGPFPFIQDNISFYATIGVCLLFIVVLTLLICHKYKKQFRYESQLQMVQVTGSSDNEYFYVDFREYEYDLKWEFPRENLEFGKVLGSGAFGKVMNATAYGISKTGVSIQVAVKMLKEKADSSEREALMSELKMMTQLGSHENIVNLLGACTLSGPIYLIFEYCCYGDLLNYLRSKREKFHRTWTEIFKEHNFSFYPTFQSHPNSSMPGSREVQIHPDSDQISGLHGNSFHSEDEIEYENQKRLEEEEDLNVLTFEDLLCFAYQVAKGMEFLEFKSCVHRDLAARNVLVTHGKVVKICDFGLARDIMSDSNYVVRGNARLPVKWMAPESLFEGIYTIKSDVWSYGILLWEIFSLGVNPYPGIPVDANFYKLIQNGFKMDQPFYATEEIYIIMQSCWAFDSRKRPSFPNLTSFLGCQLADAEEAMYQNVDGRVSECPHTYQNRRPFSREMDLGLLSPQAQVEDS
EPHA2, sequence (P29317 24-976): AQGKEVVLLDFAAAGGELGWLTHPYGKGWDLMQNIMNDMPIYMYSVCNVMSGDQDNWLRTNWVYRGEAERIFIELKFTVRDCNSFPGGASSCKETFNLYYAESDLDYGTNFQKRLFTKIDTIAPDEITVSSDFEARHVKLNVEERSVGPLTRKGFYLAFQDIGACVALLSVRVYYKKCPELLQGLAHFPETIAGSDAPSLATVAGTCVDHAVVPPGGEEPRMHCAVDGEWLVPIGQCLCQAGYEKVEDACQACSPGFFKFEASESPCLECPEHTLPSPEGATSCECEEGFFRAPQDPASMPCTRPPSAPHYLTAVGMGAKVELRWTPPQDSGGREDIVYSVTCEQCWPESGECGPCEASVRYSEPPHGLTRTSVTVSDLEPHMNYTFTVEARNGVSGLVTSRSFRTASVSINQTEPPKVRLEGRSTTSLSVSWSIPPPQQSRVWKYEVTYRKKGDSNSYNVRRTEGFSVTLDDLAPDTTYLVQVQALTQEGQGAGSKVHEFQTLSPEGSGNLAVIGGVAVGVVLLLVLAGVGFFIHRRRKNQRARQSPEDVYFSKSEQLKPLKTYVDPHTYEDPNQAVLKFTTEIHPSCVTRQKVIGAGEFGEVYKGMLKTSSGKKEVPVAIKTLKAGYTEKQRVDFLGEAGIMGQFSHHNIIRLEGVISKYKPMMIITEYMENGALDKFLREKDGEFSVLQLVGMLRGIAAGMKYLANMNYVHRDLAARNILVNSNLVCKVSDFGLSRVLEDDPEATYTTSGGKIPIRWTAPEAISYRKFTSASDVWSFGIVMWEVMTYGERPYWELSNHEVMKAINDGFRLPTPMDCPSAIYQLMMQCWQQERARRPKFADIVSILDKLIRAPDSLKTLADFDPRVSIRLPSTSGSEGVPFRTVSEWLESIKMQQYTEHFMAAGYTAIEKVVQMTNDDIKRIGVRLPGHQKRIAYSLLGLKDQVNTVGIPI
VEGF-R1, sequence (P17948 27-1338): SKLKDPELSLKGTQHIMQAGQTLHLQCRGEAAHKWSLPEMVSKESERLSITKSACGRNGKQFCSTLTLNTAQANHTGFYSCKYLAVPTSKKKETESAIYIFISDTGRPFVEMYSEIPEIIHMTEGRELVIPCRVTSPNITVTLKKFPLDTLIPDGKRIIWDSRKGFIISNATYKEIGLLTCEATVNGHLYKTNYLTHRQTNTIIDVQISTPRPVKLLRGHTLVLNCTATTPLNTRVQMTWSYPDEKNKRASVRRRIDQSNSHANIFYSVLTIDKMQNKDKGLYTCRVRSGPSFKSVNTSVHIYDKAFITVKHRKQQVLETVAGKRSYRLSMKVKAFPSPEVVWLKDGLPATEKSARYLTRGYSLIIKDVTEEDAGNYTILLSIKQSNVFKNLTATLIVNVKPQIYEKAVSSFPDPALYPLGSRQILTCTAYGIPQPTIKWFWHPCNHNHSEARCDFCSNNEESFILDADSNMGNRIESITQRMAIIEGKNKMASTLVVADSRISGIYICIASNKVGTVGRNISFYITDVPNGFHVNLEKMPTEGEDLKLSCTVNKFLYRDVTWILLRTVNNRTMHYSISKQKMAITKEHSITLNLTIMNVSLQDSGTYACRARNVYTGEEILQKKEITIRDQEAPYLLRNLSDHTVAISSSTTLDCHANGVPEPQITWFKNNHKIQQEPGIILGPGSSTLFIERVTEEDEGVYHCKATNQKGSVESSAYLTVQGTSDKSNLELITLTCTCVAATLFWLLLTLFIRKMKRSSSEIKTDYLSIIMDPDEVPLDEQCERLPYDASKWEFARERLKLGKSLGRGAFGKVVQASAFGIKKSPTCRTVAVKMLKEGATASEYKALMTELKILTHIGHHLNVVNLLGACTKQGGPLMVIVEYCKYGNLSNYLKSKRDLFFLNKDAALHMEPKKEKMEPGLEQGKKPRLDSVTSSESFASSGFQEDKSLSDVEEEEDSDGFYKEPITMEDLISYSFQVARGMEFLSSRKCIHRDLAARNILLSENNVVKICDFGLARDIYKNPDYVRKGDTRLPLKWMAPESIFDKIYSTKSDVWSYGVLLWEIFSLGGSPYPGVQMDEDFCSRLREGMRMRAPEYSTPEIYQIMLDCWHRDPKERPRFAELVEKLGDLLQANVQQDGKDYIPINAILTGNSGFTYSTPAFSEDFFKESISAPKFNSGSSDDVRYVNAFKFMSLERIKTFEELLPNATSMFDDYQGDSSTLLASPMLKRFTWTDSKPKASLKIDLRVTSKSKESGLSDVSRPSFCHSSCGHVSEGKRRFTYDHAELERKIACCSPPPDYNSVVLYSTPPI
EPHB1, sequence (P54762 18-984): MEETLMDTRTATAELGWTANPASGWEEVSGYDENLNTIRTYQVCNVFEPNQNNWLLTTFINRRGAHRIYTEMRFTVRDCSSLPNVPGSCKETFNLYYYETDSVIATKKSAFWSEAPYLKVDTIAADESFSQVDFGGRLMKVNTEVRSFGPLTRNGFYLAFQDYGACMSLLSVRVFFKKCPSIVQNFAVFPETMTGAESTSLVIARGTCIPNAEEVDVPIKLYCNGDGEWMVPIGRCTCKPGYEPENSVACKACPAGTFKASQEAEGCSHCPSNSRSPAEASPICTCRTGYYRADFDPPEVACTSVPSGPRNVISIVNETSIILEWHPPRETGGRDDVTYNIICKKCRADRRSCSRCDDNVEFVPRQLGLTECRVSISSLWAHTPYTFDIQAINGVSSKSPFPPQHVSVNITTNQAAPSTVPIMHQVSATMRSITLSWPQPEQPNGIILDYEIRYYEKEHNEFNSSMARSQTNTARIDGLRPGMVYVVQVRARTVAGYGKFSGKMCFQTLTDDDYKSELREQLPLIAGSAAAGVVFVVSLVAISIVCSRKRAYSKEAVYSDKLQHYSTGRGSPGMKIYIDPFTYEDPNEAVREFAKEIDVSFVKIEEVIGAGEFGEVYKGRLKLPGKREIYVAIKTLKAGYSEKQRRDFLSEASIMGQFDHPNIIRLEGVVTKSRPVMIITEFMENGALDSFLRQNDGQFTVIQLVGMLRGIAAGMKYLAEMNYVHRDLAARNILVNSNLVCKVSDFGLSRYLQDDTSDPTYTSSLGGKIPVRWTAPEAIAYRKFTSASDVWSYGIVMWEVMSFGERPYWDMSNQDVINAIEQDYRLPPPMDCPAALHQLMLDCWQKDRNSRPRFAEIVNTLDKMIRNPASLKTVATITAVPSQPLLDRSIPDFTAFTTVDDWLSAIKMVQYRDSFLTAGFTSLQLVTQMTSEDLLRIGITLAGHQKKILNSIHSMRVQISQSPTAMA

Compound: Cc1cc(-c2ccn3c(-c4ccc(CC(=O)Nc5cccc(C(F)(F)F)c5)c(F)c4)cnc3c2)ccn1 [LY2457546]
- IC50 [1]: 166 nM
- IC50 [2]: 21.4 nM
- IC50 [3]: 616 nM
- IC50 [4]: 30.6 nM
- IC50 [5]: 99.8 nM
- IC50 [6]: 1.56 nM
- IC50 [7]: 0.339 nM
- Chapped lips, number of patients [8, 14]: 1
- Constipation, number of patients [8, 14]: 1
- Cough, number of patients [8, 14]: 1
- Diarrhea, number of patients [8, 14]: 2
- Epistaxis, number of patients [8, 14]: 1
- Facial swelling, number of patients [8, 14]: 1
- Fatigue, number of patients [8, 14]: 1
- Headache, number of patients [8, 14]: 3
- Hemangioma of liver, number of patients [8, 14]: 1
- Hematoma, number of patients [8, 14]: 1
- Hematuria, number of patients [8, 14]: 1
- Hemorrhoids, number of patients [8, 14]: 1
- Hepatomegaly, number of patients [8, 14]: 1
- Hyperhidrosis, number of patients [8, 14]: 1
- Hypokalemia, number of patients [8, 14]: 3
- Inguinal hernia, number of patients [8, 14]: 1
- Musculoskeletal pain, number of patients [8, 14]: 1
- Nausea, number of patients [8, 14]: 1
- Nephrolithiasis, number of patients [8, 14]: 1
- Oropharyngeal pain, number of patients [8, 14]: 1
- Osteoporosis, number of patients [8, 14]: 1
- Peripheral edema, number of patients [8, 14]: 1
- Petechiae, number of patients [8, 14]: 3
- Splenomegaly, number of patients [8, 14]: 1
- Ulcerative colitis, number of patients [8, 14]: 1
- Vertigo, number of patients [8, 14]: 1
- Anxiety, number of patients [8, 15]: 2
- Asthma, number of patients [8, 15]: 1
- Back pain, number of patients [8, 15]: 1
- Bladder spasm, number of patients [8, 15]: 1
- Constipation, number of patients [8, 15]: 1
- Epistaxis, number of patients [8, 15]: 2
- Gingival hyperplasia, number of patients [8, 15]: 1
- Hemorrhoids, number of patients [8, 15]: 1
- Hypertension, number of patients [8, 15]: 2
- Insomnia, number of patients [8, 15]: 1
- Keratoconjunctivitis sicca, number of patients [8, 15]: 1
- Stomatitis, number of patients [8, 15]: 1
- Urticaria, number of patients [8, 15]: 1
- Anal abscess, number of patients [8, 16]: 1
- Asthenia (muscle weakness), number of patients [8, 16]: 1
- Breast cellulitis, number of patients [8, 16]: 1
- Catheter-related infection, number of patients [8, 16]: 1
- Febrile neutropenia, number of patients [8, 16]: 2
- Fungal sepsis, number of patients [8, 16]: 1
- Hypotension, number of patients [8, 16]: 1
- Neutropenic sepsis, number of patients [8, 16]: 1
- Hemorrhage, number of patients [8, 17]: 1
- Hypophosphatemia, number of patients [8, 17]: 1
- Adverse events that were Grade 1 or 2 ([8]; five patients, 50 mg/day orally): 81%
- Dose-limiting toxicity ([8]; one patient (C) of five, 50 mg/day orally): generalized muscle weakness (Grade 3)
- IC50 [9]: 4.19 nM
- IC50 [10]: 39.8 nM
- QTc prolongation after Bazet and Fridericia corrections [11]: not present
- IC50 [12]: 5.1 nM
- IC50 [13]: 37.4 nM
